Reference: ChEMBL document CHEMBL2412970, “Synthesis and anticancer activity of 2,4-disubstituted furo[3,2-b]indole derivatives” (Eur J Med Chem, 2013)
pIC50: −log10 of the molar value. Calls of active or inactive are those of the source. No cut-off for these calls is given here.

Legend:
BT-549 = assay: Cytotoxicity against human BT549 cells after 48 hrs by sulforhodamine B assay; type: functional; details: BT-549, 48 h
A498 [1] = assay: Induction of apoptosis in human A498 cells assessed as early apoptotic cells at 0.5 uM after 24 hrs by AnnexinV/FITC-propidium iodide staining-based flow cytometry (reference value: 3.9%); type: functional
A498 [2] = assay: Antitumor activity against human A498 cells xenografted in BALB/cAnN.Cg-Foxn1nu/CrlNarl nude mouse assessed as suppression of tumor growth at 30 to 60 mg/kg/day, ip qd; type: functional, organism-based; details: TDE = time-dependent effect
Summary of the method: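 Male nude mice (18–20 g, 4–6 weeks) were inoculated subcutaneously with A498 cells, 2 × 10⁶ per mouse in 0.1 mL PBS. Once tumors reached 100 mm³, mice were randomized and given ip doses of 30 or 60 mg/kg, 5 times per week for 4 weeks. Body weight and tumor size were recorded every 7 days over 28 days. Volume = 1/2 ([…]).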

OVCAR-3 = assay: Cytotoxicity against human OVCAR3 cells after 48 hrs by sulforhodamine B assay; type: functional; details: OVCAR-3, 48 h
A498 [3] = assay: Induction of apoptosis in human A498 cells assessed as early apoptotic cells at 0.5 uM after 48 hrs by AnnexinV/FITC-propidium iodide staining-based flow cytometry (reference value: 3.9%); type: functional
A498 [4] = assay: Cell cycle arrest in human A498 cells assessed as accumulation at S phase at 0.5 uM after 48 hrs by propidium iodide staining-based flow cytometry (reference value: 15.92 +/- 0.03%); type: functional
HCT-116 = assay: Cytotoxicity against human HCT116 cells after 48 hrs by sulforhodamine B assay; type: functional; details: HCT-116, 48 h
NCI-H322M = assay: Cytotoxicity against human NCI-H322M cells after 48 hrs by sulforhodamine B assay; type: functional
COLO 205 = assay: Cytotoxicity against human COLO205 cells after 48 hrs by MTT assay; type: functional, cell-based; details: COLO 205, 48 h
Summary of the method: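 Cells were treated with a range of concentrations for 48 h. Viability was read by MTT: formazan was dissolved in DMSO and absorbance read at 570 nm. Untreated or 0.1% DMSO cells served as control. Data are mean from three independent experiments. HL-60, H460 and COLO 205 were kept in RPMI-1640 with 10% FBS and penicillin/streptomycin.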

A498 [5] = assay: Cell cycle arrest in human A498 cells assessed as accumulation at G0/G1 phase at 0.5 uM after 36 hrs by propidium iodide staining-based flow cytometry (reference value: 78.70 +/- 0.02%); type: functional
A498 [6] = assay: Cell cycle arrest in human A498 cells assessed as accumulation at G2/M phase at 0.5 uM after 48 hrs by propidium iodide staining-based flow cytometry (reference value: 5.39 +/- 0.01%); type: functional
A498 [7] = assay: Cell cycle arrest in human A498 cells assessed as accumulation at G0/G1 phase at 0.5 uM after 24 hrs by propidium iodide staining-based flow cytometry (reference value: 78.70 +/- 0.02%); type: functional
A498 [8] = assay: Cell cycle arrest in human A498 cells assessed as accumulation at G2/M phase at 0.5 uM after 24 hrs by propidium iodide staining-based flow cytometry (reference value: 5.39 +/- 0.01%); type: functional
Malme-3M = assay: Cytotoxicity against human MALME-3M cells after 48 hrs by sulforhodamine B assay; type: functional
A498 [9] = assay: Induction of apoptosis in human A498 cells assessed as late apoptotic cells at 0.5 uM after 48 hrs by AnnexinV/FITC-propidium iodide staining-based flow cytometry (reference value: 9.6%); type: functional
Summary of the method: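 Flow cytometry with annexin V-FITC/PI double labeling of A498 cells treated for 12, 24, 36 or 48 h; untreated cells served as the 0 h control. Stained in binding buffer for 15 min at room temperature in the dark, with more binding buffer added just before analysis. Annexin V+/PI− (Q4) counted as early apoptotic and annexin V+/PI+ (Q2) as late apoptotic.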

PC-3 = assay: Cytotoxicity against human PC3 cells after 48 hrs by sulforhodamine B assay; type: functional; details: PC-3, 48 h
A498 [10] = assay: Cell cycle arrest in human A498 cells assessed as accumulation at sub-G1 phase at 0.5 uM after 48 hrs by propidium iodide staining-based flow cytometry (reference value: 0.10 +/- 0.07%); type: functional
A549 = assay: Cytotoxicity against human A549/ATCC cells after 48 hrs by sulforhodamine B assay; type: functional; details: A549, 48 h
NCI-H226 = assay: Cytotoxicity against human NCI-H226 cells after 48 hrs by sulforhodamine B assay; type: functional; details: NCI-H226, 48 h
A498 [11] = assay: Cytotoxicity against human A498 cells assessed as cell rounding at 0.5 uM after 24 hrs by phase contrast microscopy; type: functional, cell-based
Summary of the method: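 A498 cells were plated at 5 × 10⁵ per well and exposed to 0.5 µM for 24 h. Cell rounding and shrinkage were scored by microscopy against untreated control cells.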

MDA-MB-435 = assay: Cytotoxicity against human MDA-MB-435 cells after 48 hrs by sulforhodamine B assay; type: functional; details: MDA-MB-435, 48 h
SF-295 = assay: Cytotoxicity against human SF295 cells after 48 hrs by sulforhodamine B assay; type: functional; details: SF-295, 48 h
NCI-H23 = assay: Cytotoxicity against human NCI-H23 cells after 48 hrs by sulforhodamine B assay; type: functional; details: NCI-H23, 48 h
A498 [12] = assay: Induction of apoptosis in human A498 cells assessed as early apoptotic cells at 0.5 uM after 36 hrs by AnnexinV/FITC-propidium iodide staining-based flow cytometry (reference value: 3.9%); type: functional
TK-10 = assay: Cytotoxicity against human TK10 cells after 48 hrs by sulforhodamine B assay; type: functional; details: TK-10, 48 h
K562 = assay: Cytotoxicity against human K562 cells after 48 hrs by sulforhodamine B assay; type: functional; details: K562, 48 h
A498 [13] = assay: Induction of apoptosis in human A498 cells assessed as early apoptotic cells at 0.5 uM after 12 hrs by AnnexinV/FITC-propidium iodide staining-based flow cytometry (reference value: 3.9%); type: functional
U-251 = assay: Cytotoxicity against human U251 cells after 48 hrs by sulforhodamine B assay; type: functional; details: U-251, 48 h
[14] = read-out: pLC50 (the source's name) (converted)

OCc1ccc(Cn2c3ccccc3c3oc(CO)cc32)o1
GI50 (BT-549): 3.89 µM
CC50 (BT-549; [14]): > 100 µM
TGI (BT-549; read-out: pTGI (converted)): 61.7 µM
Activity (A498 [1]): 12.7%
Activity (A498 [2]): tde
GI50 (OVCAR-3): 8.91 µM
CC50 (OVCAR-3; [14]): > 100 µM
TGI (OVCAR-3; read-out: pTGI): > 100 µM
Activity (A498 [3]): 41%
Activity (A498 [4]): 10.64%
GI50 (HCT-116): 0.912 µM
CC50 (HCT-116; [14]): > 100 µM
TGI (HCT-116; read-out: pTGI): > 100 µM
GI50 (NCI-H322M): > 100 µM
CC50 (NCI-H322M; [14]): > 100 µM
TGI (NCI-H322M; read-out: pTGI): > 100 µM
pIC50 (COLO 205): 4.51
Activity (A498 [5]): 69.69%
Activity (A498 [6]): 18.09%
Activity (A498 [7]): 72.65%
Activity (A498 [8]): 11.37%
GI50 (Malme-3M): > 100 µM
CC50 (Malme-3M; [14]): > 100 µM
TGI (Malme-3M; read-out: pTGI): > 100 µM
Activity (A498 [9]): 21.2%
GI50 (PC-3): 55 µM
CC50 (PC-3; [14]): > 100 µM
TGI (PC-3; read-out: pTGI): > 100 µM
Activity (A498 [10]): 12.76%
GI50 (A549): 64.6 µM
CC50 (A549; [14]): > 100 µM
TGI (A549; read-out: pTGI): > 100 µM
GI50 (NCI-H226): 0.224 µM
TGI (NCI-H226; read-out: pTGI (converted)): 0.55 µM
Activity (A498 [11]): Active
GI50 (MDA-MB-435): > 100 µM
CC50 (MDA-MB-435; [14]): > 100 µM
TGI (MDA-MB-435; read-out: pTGI): > 100 µM
GI50 (SF-295): 26.9 µM
CC50 (SF-295; [14]): > 100 µM
TGI (SF-295; read-out: pTGI): > 100 µM
GI50 (NCI-H23): > 100 µM
CC50 (NCI-H23; [14]): > 100 µM
TGI (NCI-H23; read-out: pTGI): > 100 µM
Activity (A498 [12]): 21.5%
GI50 (TK-10): 0.537 µM
CC50 (TK-10; [14]): > 100 µM
TGI (TK-10; read-out: pTGI (converted)): 3.24 µM
GI50 (K562): 45.7 µM
CC50 (K562; [14]): > 100 µM
TGI (K562; read-out: pTGI): > 100 µM
Activity (A498 [13]): 5%
GI50 (U-251): 30.9 µM
CC50 (U-251; [14]): > 100 µM
TGI (U-251; read-out: pTGI): > 100 µM
